In test [1] the test system is L1210. The test can be described thus: Cytotoxicity against mouse L1210 cells after 3 days by MTT assay. The format is functional, cell-based. Conditions: L1210, 72 h. In a few lines: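 Murine tumour cells under continuous drug exposure for 3 days. Growth inhibition measured by MTT assay. IC50 is the concentration inhibiting growth by 50%.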
A general note: Formazan colour is commonly taken as a measure of viable cells.

Another test deals with NCI-H460. The test can be described thus: Cytotoxicity against human NCI-H460 cells after 48 hrs by sulforhodamine B assay. The format is functional. The settings on record: NCI-H460, 48 h, read-out: pLC50 (the source's name) (converted). In a few lines:
(§1)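 NCI human cancer cell line panel. Continuous 48 h drug exposure, viability by sulforhodamine B. GI50, TGI and LC50 derived from dose–response curves.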
In general terms: Sulforhodamine B stains cellular protein and so reports cell mass.

In a further test the test system is NCI-H322M. Briefly: Cytotoxicity against human NCI-H322M cells after 48 hrs by sulforhodamine B assay. Type of test: functional. Conditions: read-out: pLC50 (the source's name) (converted). The method, boiled down:
as §1

The next test deals with NCI-H522. Briefly: Cytotoxicity against human NCI-H522 cells after 48 hrs by sulforhodamine B assay. Type of test: functional. The settings on record: NCI-H522, 48 h, read-out: pLC50 (the source's name) (converted). In a few lines: as §1
The subject of another test is CAKI-1. The test can be described thus: Cytotoxicity against human Caki1 cells after 48 hrs by sulforhodamine B assay. Type of test: functional. Conditions: CAKI-1, 48 h, read-out: pLC50 (the source's name) (converted). In a few lines: as §1
Another test deals with SK-OV-3. Briefly: Cytotoxicity against human SKOV3 cells after 48 hrs by sulforhodamine B assay. Type of test: functional. The settings on record: SK-OV-3, 48 h, read-out: pLC50 (the source's name) (converted). The method, boiled down: as §1
The subject of the next test is A549. The test can be described thus: Cytotoxicity against human A549 cells after 48 hrs by sulforhodamine B assay. Type of test: functional. The settings on record: A549, 48 h, read-out: pLC50 (the source's name) (converted). In a few lines: as §1
The test system of a further test is SF-539. Briefly: Cytotoxicity against human SF539 cells after 48 hrs by sulforhodamine B assay. The format is functional. Conditions: SF-539, 48 h, read-out: pLC50 (the source's name) (converted). In a few lines: as §1
A short description of test [2]: Cytotoxicity against human Hs 578T cells after 48 hrs by sulforhodamine B assay. The format is functional. Conditions: read-out: pLC50 (the source's name) (converted). In a few lines:
as §1

A further test relates to SF-268. Briefly: Cytotoxicity against human SF268 cells after 48 hrs by sulforhodamine B assay. The format is functional. Conditions: SF-268, 48 h, read-out: pLC50 (the source's name) (converted). In a few lines: as §1
Another test relates to T47D. Briefly: Cytotoxicity against human T47D cells after 48 hrs by sulforhodamine B assay. Type of test: functional. The settings on record: read-out: pLC50 (the source's name) (converted). The method, boiled down: as §1
The subject of the next test is SK-MEL-2. The test can be described thus: Cytotoxicity against human SK-MEL-2 cells after 48 hrs by sulforhodamine B assay. The format is functional. The settings on record: SK-MEL-2, 48 h, read-out: pLC50 (the source's name) (converted). The method, boiled down:
as §1

The next test deals with SF-295. Briefly: Cytotoxicity against human SF295 cells after 48 hrs by sulforhodamine B assay. The format is functional. The settings on record: SF-295, 48 h, read-out: pLC50 (the source's name) (converted). In a few lines: as §1
The test system of a further test is PC-3. The test can be described thus: Cytotoxicity against human PC3 cells after 48 hrs by sulforhodamine B assay. Type of test: functional. The settings on record: PC-3, 48 h, read-out: pLC50 (the source's name) (converted). The method, boiled down:
as §1

The next test deals with BT-549. Briefly: Cytotoxicity against human BT549 cells after 48 hrs by sulforhodamine B assay. The format is functional. The settings on record: BT-549, 48 h, read-out: pLC50 (the source's name) (converted). In a few lines: as §1
In the next test the test system is Nucleic Acid. Briefly: Binding affinity to pUC18 DNA assessed as DNA alkylating activity after 5 hrs by thermal cleavage assay. Conditions: Escherichia coli. The format is nucleic-acid assay. In a few lines:
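PCR probe from the 749–956 region of pUC18. DNA precipitated and lyophilised, then heated at 90 °C for 30 min in sodium citrate buffer (pH 7.2) to cleave at alkylated adenines. Fragments resolved by electrophoresis.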

For test [3], the system named is L1210. The test can be described thus: Selectivity ratio of IC50 for mouse L1210 cells to IC50 for mouse B16F0 cells. Type of test: functional.
Test [4] can be described thus: Antitumor activity against mouse B16F0 cells xenografted in C57/BL/6J mouse assessed as […] at 10 mg/kg, ip administered on day 1, 5, and 9 measured after 21 days. The format is functional. The settings on record: route intraperitoneal. In a few lines:
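Female C57/BL/6J mice, 5–7 weeks old, 8 per group. Given 200,000 cultured B16-F0 cells (PBS-washed, not mouse-passaged) sc in the left flank on day 0. Dosed 10 mg/kg ip in 1:2 PET/5% glucose on days 1, 5 and 9; controls received vehicle. Tumours measured by caliper about every other day. Volume = length × width². Measurements stopped when 50% of the group had died.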

For the next test, the system named is NCI-H23. Briefly: Cytotoxicity against human NCI-H23 cells after 48 hrs by sulforhodamine B assay. The format is functional. Conditions: NCI-H23, 48 h, read-out: pLC50 (the source's name) (converted). The method, boiled down: as §1
The next test has as its system DU-145. Briefly: Cytotoxicity against human DU145 cells after 48 hrs by sulforhodamine B assay. Type of test: functional. Conditions: DU-145, 48 h, read-out: pLC50 (the source's name) (converted). In a few lines:
as §1

A further test deals with 786-0. Briefly: Cytotoxicity against human 786-0 cells after 48 hrs by sulforhodamine B assay. The format is functional. The settings on record: 786-0, 48 h, read-out: pLC50 (the source's name) (converted). In a few lines: as §1
In a further test the test system is Trypanosoma brucei. The test can be described thus: Antimicrobial activity against procyclic form of Trypanosoma brucei 427 assessed as inhibition of cell proliferation after 72 hrs by alamar blue assay. Conditions: Trypanosoma brucei, 427, 72 h. The format is functional, organism-based. In a few lines: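 T. brucei 427 procyclic forms grown in SDM 79 medium with 0.03 nM to 64 µM compound for 72 h at 26 °C. Proliferation read by Alamar blue reduction after a further 15 h, fluorescence ex 530/em 590 nm.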

Another test relates to OVCAR-4. The test can be described thus: Cytotoxicity against human OVCAR4 cells after 48 hrs by sulforhodamine B assay. Type of test: functional. The settings on record: OVCAR-4, 48 h, read-out: pLC50 (the source's name) (converted). The method, boiled down: as §1
The next test has as its system Leishmania mexicana. The test can be described thus: Antimicrobial activity against promastigotes of Leishmania mexicana assessed as inhibition of cell proliferation after 72 hrs by alamar blue assay. Type of test: functional, organism-based. The method, boiled down: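 Promastigotes at 5 × 10^4 cells/well in DME-L medium with 10% heat-inactivated FBS, hemin, xanthine and penicillin-streptomycin. Exposed to 0.03 nM to 64 µM compound for 72 h at 26 °C. Alamar blue added, incubated 15 h, dye reduction read by fluorescence ex 530/em 590 nm.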
In general terms: The colour change of resazurin is a common sign of viable cells or microbes.

Some results are limits rather than exact numbers.

One may read the IC50 as the point on the concentration scale where inhibition reaches its midpoint. Take `COc1cc2cc(C(=O)Nc3cc(O)c4ncc(C)cc4c3CCCl)[nH]c2c(OC)c1OC`: the IC50 stood at 0.72 nM in the test on L1210 [1], 56 nM in the test on Trypanosoma brucei and 119 nM in the test on Leishmania mexicana. Further, the CC50 was 81300 nM in the test with NCI-H460; 123 nM in the test on NCI-H322M; above 100000 nM in the test on NCI-H522; 1550 nM in the test with CAKI-1; above 100000 nM in the test with SK-OV-3; above 100000 nM in the test on A549. Further, the CC50 with SF-539 is 151 nM; in [2], above 100000 nM; in the test with SF-268 it was above 100000 nM; in the test on T47D it was above 100000 nM; with SK-MEL-2, above 100000 nM; with SF-295, 20900 nM. The CC50 in the test with PC-3 is 11500 nM; in the test with BT-549, above 100000 nM; in the test with NCI-H23, below 10 nM; in the test with DU-145, 2190 nM; with 786-0, 135 nM; in the test with OVCAR-4, 6030 nM. Further, the results for the Activity result (in the test with Nucleic Acid; in test [4]) were “Dose-dependent effect” and 2000 mm3, respectively. Besides, in the test with L1210 [3], the Ratio turned out to be 10.

For the origin of these results see ChEMBL document CHEMBL1250434, “A novel achiral seco-cyclopropylpyrido[e]indolone (CPyI) analog of CC-1065 and the duocarmycins: synthesis, DNA interactions, in vivo anticancer and anti-parasitic evaluation” (Bioorg Med Chem, 2010).
